This is a sample that favours compounds with a hit; in the whole collection about 2.4% have one here.
CendR NRP1 mod = alters CendR peptide binding to human NRP-1; O14786; FAM-RPARPAR peptide binding to NRP-1, fluorescence polarization; inhibition, % at 25 µM; 360,000 compounds, 0.85% hits; AID 602438;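 active = inhibition or corrected inhibition above about 18%, plus a signal ratio from 0.5 to 1.5, limit read from the data, passing the limit was not always enough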
Myeloid diff MLP = compounds promoting myeloid differentiation | ER-HoxA9 myeloid progenitors, lysozyme-GFP differentiation, flow cytometry | calls only at 10 µM | 360,000 compounds, 1% hits | AID 624256;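 active = normalized GFP-positive differentiation at or above the plate's own cutoff, the solvent-only control mean plus 3 SD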;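 note: cells exposed to compound for four days before flow analysis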
SENP1 inh = blocks the human SENP1 SUMO protease catalytic domain; recombinant SENP1 catalytic domain, CyPet-SUMO1-YPet FRET cleavage; inhibition, % at 10 µM; 360,000 compounds, 0.21% hits; Q9P0U3;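 active = inhibition at least 30% at 10 µM, raw YFP signal under a set limit, fluorescence ratio 0.5 to 1.5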;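 note: 0% = enzyme with DMSO and 100% = no enzyme wells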
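Test system: recombinant human SENP1 catalytic domain, His6-tagged / Medium: pH 8 Tris buffer with EDTA, NaCl, BME, BSA, NP40, catalase / Also added: SUMO1 FRET substrate flanked by Cypet and Ypet, 25 nM / Times: 50 min reaction at room temperature / Signal: FRET, CFP and YFP emission / Control set: no-enzyme low control and enzyme-plus-DMSO high control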
DAGLB inh = diacylglycerol lipase beta (human) inhibition. HEK293T DAGLB membrane lysate, EnzChek fluorogenic substrate. 340,000 compounds, 0.059% hits. inhibition, % at 5.17 µM; in the data active = inhibition above about 34%;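 note: 0% = enzyme with vehicle and 100% = wells lacking enzyme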
Target sequence (Q8NCG7 whole entry, looked up): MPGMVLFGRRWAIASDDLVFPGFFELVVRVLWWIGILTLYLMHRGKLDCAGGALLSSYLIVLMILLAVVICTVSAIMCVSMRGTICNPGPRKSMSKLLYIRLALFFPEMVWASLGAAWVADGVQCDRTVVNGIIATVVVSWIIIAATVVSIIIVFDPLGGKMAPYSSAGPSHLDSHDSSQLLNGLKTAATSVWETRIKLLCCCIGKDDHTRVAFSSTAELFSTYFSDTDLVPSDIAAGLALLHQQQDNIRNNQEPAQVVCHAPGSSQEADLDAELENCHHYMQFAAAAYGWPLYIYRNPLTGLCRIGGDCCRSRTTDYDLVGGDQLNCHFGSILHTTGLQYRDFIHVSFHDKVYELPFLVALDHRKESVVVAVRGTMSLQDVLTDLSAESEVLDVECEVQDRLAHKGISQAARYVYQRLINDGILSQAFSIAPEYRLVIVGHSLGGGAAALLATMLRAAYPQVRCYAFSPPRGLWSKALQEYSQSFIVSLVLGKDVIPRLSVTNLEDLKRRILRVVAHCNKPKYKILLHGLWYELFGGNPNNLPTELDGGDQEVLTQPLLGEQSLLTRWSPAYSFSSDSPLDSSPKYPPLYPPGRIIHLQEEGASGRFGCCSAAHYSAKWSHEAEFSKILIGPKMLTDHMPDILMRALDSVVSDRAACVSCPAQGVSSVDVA
MT1-MMP act inh = blocks activation of human MT1-MMP; HT1080 RFP-PRO-GFP cells, GFP/RFP ratio fluorescence, overnight; percent of plate control window, DMSO zero; GFP/RFP ratio change, % at 20 µM; 360,000 compounds, 0.061% hits; AID 651647;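 active = GFP/RFP ratio change of at least 30% with cell ATP level not reduced by more than half and red fluorescence within 50% of control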
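Test system: HT1080 cells expressing an RFP-PRO-GFP fluorescent reporter construct / Compound dosing: single-point 20 µM compound, 1% DMSO / Schedule: cells overnight before dosing, compound overnight, 37 °C, 5% CO2 / Evaluation: GFP/RFP fluorescence ratio / Control set: DMSO and RFP-L50D-GFP cell wells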
MIN6 prolif = MIN6 beta-cell proliferation induction; MIN6 cells proliferation, ATPlite luminescence, 48 h; cells starved in 0.2% serum; 100% = growth in 10% serum; proliferation, % at 10 µM; 330,000 compounds, 0.29% hits; AID 2380;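 active = compounds whose signal lies at least 3.5 SD above the mean of all wells on their plate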;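 note: 0% = DMSO-treated cells in low-serum medium and 100% = 10% serum control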
Myeloid diff = myeloid differentiation induction; shares compounds with Myeloid diff MLP; ER-HoxA9 myeloid progenitors, GFP/Mac1 double-positive flow; calls only; 2,300 compounds, 2% hits; AID 651706;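 active = share of green or green-and-red cells above 9 and 9% in run 1 or 4 and 3% in run 2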
GFP autofluor = compound fluorescence in myeloid differentiation counter-screen; shares compounds with Myeloid diff MLP; ER-HoxA9 myeloid progenitors, no estrogen, GFP autofluorescence flow cytometry; vehicle wells 0%, positive control 100%; fluorescence response, % (no concentration beside the values); 2,300 compounds, 7.4% hits;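 active = over 5% cells positive for green fluorescent reporter, or over 2% positive for both it and APC stain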;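 note: range taken on the double positive population between DMSO and positive control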
Active calls of the source: *; i = inactive; u = inconclusive; x = no result given; + = active, no number.

SMILES	CendR NRP1 mod	Myeloid diff MLP	SENP1 inh	DAGLB inh	MT1-MMP act inh	MIN6 prolif	Myeloid diff	GFP autofluor
CC(NS(=O)(=O)c1cccc(S(=O)(=O)c2ccccc2)c1)C(=O)O (stereo unspecified)	-8.7	i	0.9	-2.3	7.0	0.0	x	x
CC(C)N(C(=O)[C@H]1C[C@H](CC(=O)NCCCN(C)C)C(=O)N2CCc3c([nH]c4cc(-c5ccco5)ccc34)[C@]12C)C(C)C	7.7	i	1.7	2.5	0.4	x	x	x
O=c1c(/C=N/Nc2ccccc2)c(Sc2nnnn2-c2ccccc2)nc2ccccn12	133.4	i	-21.7	-3.0	-149.7	x	x	x
COc1ccc(OC)c(NC(=O)CSC2=NN3CCCC(=O)N=C3S2)c1	0.7	i	-0.7	0.0	0.9	-0.8	x	x
Cc1cc(NC(=O)C(C)Sc2nnc(NCc3ccco3)s2)no1 (stereo unspecified)	-7.3	+	-2.2	3.7	-0.5	0.2	i	0.3
CCCc1nc2c3ccccc3ccn2c1Cc1ccc(OC)cc1C	-107.5	+	-38.4	x	-19.1	x	+	0.6
CC(C)(C)C(=O)/C=C1\SCC(=O)N1CC(=O)N1CCN(c2ccccc2)CC1	-1.7	i	2.0	-0.9	-2.5	-1.9	i	1.1
CCC1(c2ccccc2)C(=O)N(C(=O)OC(C)(C)C)N1C(=O)OC(C)(C)C (stereo unspecified)	18.2	i	1.9	-1.6	0.9	1.6	x	x
COc1ccc(C2SCCN2S(=O)(=O)c2ccc(NC(C)=O)cc2)cc1 (stereo unspecified)	7.3	+	-0.6	-1.0	0.6	-1.7	i	0.0
CCCCSc1nnc(CCCCCNC(=O)OC(C)(C)C)o1	7.8	+	1.5	-4.3	5.0	-1.8	i	0.6
CCCC1=[N+](CC(C)=O)CCn2c(C)ccc21	0.0	i	-13.4	3.1	-5.1	-1.8	x	x
CCC1(CC)NC(=O)N(CC(=O)OCC(=O)Nc2cc(C)ccc2C)C1=O	5.3	+	0.1	1.4	-0.2	-1.9	i	0.0
COc1ccc(Br)cc1S(=O)(=O)NCc1ccccc1	12.2	i	1.4	0.4	0.2	0.0	x	x
Cc1cc(C)c(S(=O)(=O)N2CCN(c3ccc([N+](=O)[O-])c(-n4nc(C)cc4C)c3)CC2)c(C)c1	-1.0	i	1.3	-4.0	-4.5	-4.7	x	x
CCOc1ccccc1NC(=O)c1ccccc1-c1ccccc1	2.9	i	-1.9	-4.0	1.9	-2.1	x	x
Cc1ccc(C)c(S(=O)(=O)N2CCN(C(=O)c3ccccn3)CC2)c1	-8.7	i	1.0	0.7	-1.6	-1.7	x	x
Cc1ccc(N2CC(C(=O)Nc3cc(C)on3)CC2=O)cc1 (stereo unspecified)	-4.4	i	-0.3	0.7	1.7	1.1	x	x
CCNC(=S)N/N=C/c1sc(N2CCCCC2)nc1-c1cccs1	-51.1	i	-27.4	0.6	-69.7	-5.6	i	0.3
COc1ccc(CCn2c(N)c(C(=O)NCc3ccco3)c3nc4ccccc4nc32)cc1	-21.0	x	-24.1	1.9	-29.0	-6.1	x	x
O=C(CC1C(=O)NCCN1C(=O)Nc1ccccc1)Nc1cccc(C(F)(F)F)c1 (stereo unspecified)	43.7*	+	1.6	2.2	-5.3	-5.0	i	1.2
CCCCOc1ccc(OC(=O)Nc2cc(Cl)ccc2OC)cc1	4.8	i	1.4	-0.5	0.2	-4.3	+	0.0
COCCCN1C(=O)C(=O)/C(=C(/O)c2ccc(OC(C)C)cc2)C1c1ccncc1 (stereo unspecified)	10.0	i	-0.8	-3.1	0.2	-3.4	i	0.2
COc1ccccc1-c1nnc2sc(C3CCCCC3)nn12	-2.1	i	2.1	-3.6	1.6	0.8	x	x
CC(=O)c1cccc(CN2CCc3ccc(NC(=O)C4CCCO4)cc3C2)c1 (stereo unspecified)	-9.3	i	-1.0	3.0	1.3	1.9	x	x
CCN1CCN(S(=O)(=O)c2ccc(Cl)c(C(=O)N(C)Cc3ccc(C(C)(C)C)cc3)c2)CC1	-12.0	i	3.1	-0.1	-0.8	x	x	x
SMILES	CendR NRP1 mod	Myeloid diff MLP	SENP1 inh	DAGLB inh	MT1-MMP act inh	MIN6 prolif	Myeloid diff	GFP autofluor
Cc1cccc(NS(=O)(=O)c2ccc(C)c(C(=O)NC3CCN(Cc4ccccc4)CC3)c2)c1	-22.9	+	-29.9	-0.4	-2.3	x	i	0.0
S=C1CSc2ccccc2N1	-3.8	i	-2.4	-1.2	-1.4	-1.9	x	x
CC1(C)CC(=O)C2=C(C1)Nc1ccccc1NC2c1cccc(F)c1 (stereo unspecified)	-11.8	i	2.5	1.6	-1.5	-2.4	x	x
Cc1ccc(CS(=O)(=O)Cc2ccc(C(=O)NC3CCCC3)o2)cc1	2.0	i	1.1	-2.5	-0.8	2.1	x	x
O=C(NC1CCCCC1)c1cccc2c1C(=O)c1ccc(N3CCC(Cc4ccccc4)CC3)cc1S2(=O)=O	13.1	+	-29.4	-15.8	-118.8	-3.6	i	1.2
CCCCCCCNC(=O)C1(CC2CC(c3cccc(Br)c3)=NO2)CCNCC1 (stereo unspecified)	16.1	u	1.6	1.8	-11.7	-8.3	x	x
CC(C)[C@H](NC(=O)c1ccc(Cl)cc1Cl)C(=O)OCc1nc2ccsc2c(=O)[nH]1	-5.3	i	1.0	-1.3	3.2	x	x	x
CCCCN(C=O)c1c(CC)nc2ccc(C(=O)N3CCN(S(=O)(=O)CC)CC3)cn12	11.5	i	-0.3	x	-0.1	x	x	x
COc1ccc2c(C)nc(Nc3nc(C)cc(C)n3)nc2c1	-29.5	i	-18.4	-0.6	-0.7	-0.7	i	34.8*
CCCCN(C(=O)C(C)Oc1ccc(Br)cc1)c1c(N)n(CC(C)C)c(=O)[nH]c1=O (stereo unspecified)	-1.6	i	-6.6	-6.7	x	0.3	x	x
COc1ccc(C2=NN(C(=O)c3ccco3)C(c3cccs3)C2)cc1OC (stereo unspecified)	3.7	i	0.9	-0.2	5.8	x	x	x
O=C1C(=O)c2ccccc2C(O)=C1c1ccccc1F	5.0	i	2.0	1.8	6.3	-1.3	x	x
O=S(=O)(O)c1cc(OS(=O)(=O)c2ccccc2)cc2ccccc12	0.5	i	2.1	3.7	-0.5	-0.5	x	x
O=C(O)c1ccccc1-c1ccccc1C(=O)Nc1ccc2c(c1)C(O)c1ccccc1-2 (stereo unspecified)	-12.3	i	1.1	2.8	-0.5	x	x	x

Bioassay records (PubChem)
